Experimental data reported in ChEMBL document CHEMBL1147446, “Antagonists of human CCR5 receptor containing 4-(pyrazolyl)piperidine side chains. Part 3: SAR studies on the benzylpyrazole segment” (Bioorg Med Chem Lett, 2004).

How the values were obtained:
HeLa [1] = assay: Antiviral activities in a cell culture HIV-1 infectivity inhibition assay using HeLa cells; assay type: functional; settings: Homo sapiens
[2] = target: C-C chemokine receptor type 5 (Homo sapiens, UniProt P51681); assay: Inhibitory concentration for displacement of [125I]-MIP-1 alpha from recombinant human CC chemokine receptor 5 (CCR5) expressed in CHO cell; assay type: cell-based
Summary of the method: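 Competitive binding to CCR5 on CHO cell membranes, read as displacement of [125I]-labeled MIP-1α. IC50 values are means of triplicate determinations. Standard errors were normally <15% within an assay. Assay-to-assay variation was within ±2-fold, judged from a standard compound.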

HeLa [3] = assay: Antiviral activities in a cell culture HIV-1 infectivity inhibition assay using HeLa cells plus 50% normal human serum; assay type: functional

C-C chemokine receptor type 5, sequence (P51681 whole entry): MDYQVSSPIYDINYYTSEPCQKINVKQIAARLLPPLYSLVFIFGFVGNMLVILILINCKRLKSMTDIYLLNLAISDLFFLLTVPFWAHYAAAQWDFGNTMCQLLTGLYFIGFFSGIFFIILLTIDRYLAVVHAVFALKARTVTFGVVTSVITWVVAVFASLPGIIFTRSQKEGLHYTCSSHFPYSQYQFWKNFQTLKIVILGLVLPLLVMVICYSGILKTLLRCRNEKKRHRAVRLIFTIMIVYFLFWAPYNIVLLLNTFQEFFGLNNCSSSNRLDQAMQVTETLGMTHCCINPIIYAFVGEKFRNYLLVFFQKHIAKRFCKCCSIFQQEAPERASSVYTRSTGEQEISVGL

Compound | IC90 (HeLa [1]) [nM] | IC50 [2] [nM] | IC90 (HeLa [3]) [nM]
CC[C@H](C)[C@H](C(=O)O)N1C[C@H](CN2CCC(c3cc(CC4CCCCC4)nn3CC)CC2)[C@@H](c2cccc(F)c2)C1 | 1.2 | 1.2 | 300
CCn1nc(Cc2ccc(OC3CC3)cc2)cc1C1CCN(C[C@H]2CN([C@@H](C(=O)O)C(C)C)C[C@@H]2c2cccc(F)c2)CC1 | 1.2 | 1 | 300
CC[C@@H](C)[C@H](C(=O)O)N1C[C@H](CN2CCC(c3cc(Cc4ccc(OC5CC5)cc4)nn3CC)CC2)[C@@H](c2cccc(F)c2)C1 | < 0.14 | 0.3 | 33
CCCCOc1ccc(Cc2cc(C3CCN(C[C@H]4CN([C@@H](C(=O)O)C(C)C)C[C@@H]4c4cccc(F)c4)CC3)n(CC)n2)cc1 | 11 | 0.5 | 300
CC[C@@H](C)[C@H](C(=O)O)N1C[C@H](CN2CCC(c3cc(Cc4ccc(OC(F)(F)F)cc4)nn3CC)CC2)[C@@H](c2cccc(F)c2)C1 | 1.2 | 0.6 | 100
CCn1nc(Cc2ccc(S(=O)(=O)c3ccccc3)cc2)cc1C1CCN(C[C@H]2CN([C@@H](C(=O)O)C(C)C)C[C@@H]2c2cccc(F)c2)CC1 | 0.4 | 1.3 | 33
CC[C@@H](C)[C@H](C(=O)O)N1C[C@H](CN2CCC(c3cc(Cc4ccc(OCC(F)(F)F)cc4)nn3CC)CC2)[C@@H](c2cccc(F)c2)C1 | 3.7 | 0.5 | 100
CCn1nc(Cc2ccc(S(=O)(=O)c3ccccc3)cc2)cc1C1CCN(C[C@H]2CN([C@@H](C(=O)O)C3CCCCC3)C[C@@H]2c2cccc(F)c2)CC1 | 0.4 | 0.8 | 33
CC[C@H](C)[C@H](C(=O)O)N1C[C@H](CN2CCC(c3cc(Cc4ccc(S(=O)(=O)c5ccccc5)cc4)nn3CC)CC2)[C@@H](c2cccc(F)c2)C1 | < 0.14 | 0.6 | 11
CC[C@H](C)[C@H](C(=O)O)N1C[C@H](CN2CCC(c3cc(Cc4cc(C(F)(F)F)cc(C(F)(F)F)c4)nn3CC)CC2)[C@@H](c2cccc(F)c2)C1 | 11 | 2.1 | > 300
CC[C@@H](C)[C@H](C(=O)O)N1C[C@H](CN2CCC(c3cc(Cc4cc(C(F)(F)F)cc(C(F)(F)F)c4)nn3CC)CC2)[C@@H](c2cccc(F)c2)C1 | 33 | 1.6 | > 300
CCn1nc(Cc2ccc(C(F)(F)F)cc2)cc1C1CCN(C[C@H]2CN([C@@H](C(=O)O)C(C)C)C[C@@H]2c2cccc(F)c2)CC1 | 3.7 | 2 | 100
CC[C@H](C)[C@H](C(=O)O)N1C[C@H](CN2CCC(c3cc(Cc4cccc5ccccc45)nn3CC)CC2)[C@@H](c2cccc(F)c2)C1 | < 0.14 | 0.4 | 11
CCn1nc(Cc2ccc(C#N)cc2)cc1C1CCN(C[C@H]2CN([C@@H](C(=O)O)C(C)C)C[C@@H]2c2cccc(F)c2)CC1 | 1.2 | 3.1 | 100
CC[C@H](C)[C@H](C(=O)O)N1C[C@H](CN2CCC(c3cc(Cc4ccc(OC(C)C)cc4)nn3CC)CC2)[C@@H](c2cccc(F)c2)C1 | < 0.14 | 0.8 | 33
CC[C@@H](C)[C@H](C(=O)O)N1C[C@H](CN2CCC(c3cc(Cc4cccc5ccccc45)nn3CC)CC2)[C@@H](c2cccc(F)c2)C1 | < 0.14 | 0.2 | 33
CC[C@@H](C)[C@H](C(=O)O)N1C[C@H](CN2CCC(c3cc(Cc4ccc(Oc5ccccc5)cc4)nn3CC)CC2)[C@@H](c2cccc(F)c2)C1 | 3.7 | 0.5 | 300
CC[C@H](C)[C@H](C(=O)O)N1C[C@H](CN2CCC(c3cc(Cc4ccc5c(c4)OCO5)nn3CC)CC2)[C@@H](c2cccc(F)c2)C1 | < 0.14 | 0.5 | 100
CCn1nc(Cc2cc(C(F)(F)F)cc(C(F)(F)F)c2)cc1C1CCN(C[C@H]2CN([C@@H](C(=O)O)C(C)(C)C)C[C@@H]2c2cccc(F)c2)CC1 | 11 | 2.3 | > 300
CC[C@H](C)[C@H](C(=O)O)N1C[C@H](CN2CCC(c3cc(Cc4ccc(OCC(F)(F)F)cc4)nn3CC)CC2)[C@@H](c2cccc(F)c2)C1 | 0.4 | 0.6 | 33
CCn1nc(Cc2ccc(C(F)(F)F)cc2)cc1C1CCN(C[C@H]2CN([C@@H](C(=O)O)C3CCCCC3)C[C@@H]2c2cccc(F)c2)CC1 | 0.4 | 1.5 | 33
CCCOc1ccc(Cc2cc(C3CCN(C[C@H]4CN([C@@H](C(=O)O)[C@@H](C)CC)C[C@@H]4c4cccc(F)c4)CC3)n(CC)n2)cc1 | < 0.14 | 1.1 | 100
CCCCOc1ccc(Cc2cc(C3CCN(C[C@H]4CN([C@@H](C(=O)O)[C@H](C)CC)C[C@@H]4c4cccc(F)c4)CC3)n(CC)n2)cc1 | 3.7 | 0.8 | 100
CC[C@@H](C)[C@H](C(=O)O)N1C[C@H](CN2CCC(c3cc(Cc4ccc5ccccc5c4)nn3CC)CC2)[C@@H](c2cccc(F)c2)C1 | < 0.14 | 0.2 | 300
CC[C@H](C)[C@H](C(=O)O)N1C[C@H](CN2CCC(c3cc(Cc4ccc(-c5ccccc5)cc4)nn3CC)CC2)[C@@H](c2cccc(F)c2)C1 | 0.4 | 0.3 | 33
CCn1nc(Cc2ccc(C#N)cc2)cc1C1CCN(C[C@H]2CN([C@@H](C(=O)O)C3CCCCC3)C[C@@H]2c2cccc(F)c2)CC1 | 0.4 | 1.7 | 11
CCOc1ccc(Cc2cc(C3CCN(C[C@H]4CN([C@@H](C(=O)O)C5CCCCC5)C[C@@H]4c4cccc(F)c4)CC3)n(CC)n2)cc1 | < 0.14 | 1 | 33
CC[C@H](C)[C@H](C(=O)O)N1C[C@H](CN2CCC(c3cc(Cc4ccc(C(F)(F)F)cc4)nn3CC)CC2)[C@@H](c2cccc(F)c2)C1 | < 0.14 | 0.5 | 33

Second part, led by results:

IC90 (HeLa [1]) [nM] | IC50 [2] [nM] | Compound | IC90 (HeLa [3]) [nM]
< 0.14 | 0.9 | CCOc1cccc(Cc2cc(C3CCN(C[C@H]4CN([C@@H](C(=O)O)[C@@H](C)CC)C[C@@H]4c4cccc(F)c4)CC3)n(CC)n2)c1 | 100
0.4 | 0.9 | CC[C@@H](C)[C@H](C(=O)O)N1C[C@H](CN2CCC(c3cc(Cc4ccccc4)nn3CC)CC2)[C@@H](c2cccc(F)c2)C1 | 300
< 0.14 | 0.4 | CCOc1ccc(Cc2cc(C3CCN(C[C@H]4CN([C@@H](C(=O)O)C(C)C)C[C@@H]4c4cccc(F)c4)CC3)n(CC)n2)cc1F | 100
1.2 | 0.8 | CCCCOc1ccc(Cc2cc(C3CCN(C[C@H]4CN([C@@H](C(=O)O)C(C)(C)C)C[C@@H]4c4cccc(F)c4)CC3)n(CC)n2)cc1 | 33
0.4 | 1 | CCOc1ccc(Cc2cc(C3CCN(C[C@H]4CN([C@@H](C(=O)O)C(C)C)C[C@@H]4c4cccc(F)c4)CC3)n(CC)n2)cc1 | 300
0.4 | 1.3 | CCn1nc(Cc2ccc(OC)cc2)cc1C1CCN(C[C@H]2CN([C@@H](C(=O)O)C(C)C)C[C@@H]2c2cccc(F)c2)CC1 | 100
< 0.14 | 0.8 | CCn1nc(Cc2ccc(OC(C)(C)C)cc2)cc1C1CCN(C[C@H]2CN([C@@H](C(=O)O)C(C)C)C[C@@H]2c2cccc(F)c2)CC1 | 100
1.2 | 0.8 | CC[C@@H](C)[C@H](C(=O)O)N1C[C@H](CN2CCC(c3cc(Cc4ccc(C(C)(C)C)cc4)nn3CC)CC2)[C@@H](c2cccc(F)c2)C1 | 300
3.7 | 1.1 | CCn1nc(Cc2ccc(OCc3ccccc3)cc2)cc1C1CCN(C[C@H]2CN([C@@H](C(=O)O)C(C)(C)C)C[C@@H]2c2cccc(F)c2)CC1 | 300
< 0.14 | 0.4 | CCOc1cccc(Cc2cc(C3CCN(C[C@H]4CN([C@@H](C(=O)O)C(C)(C)C)C[C@@H]4c4cccc(F)c4)CC3)n(CC)n2)c1 | 100
< 0.14 | 0.2 | CCn1nc(Cc2ccc3ccccc3c2)cc1C1CCN(C[C@H]2CN([C@@H](C(=O)O)C(C)(C)C)C[C@@H]2c2cccc(F)c2)CC1 | 100
0.4 | 0.6 | CCn1nc(Cc2ccc(C(C)C)cc2)cc1C1CCN(C[C@H]2CN([C@@H](C(=O)O)C(C)(C)C)C[C@@H]2c2cccc(F)c2)CC1 | 33
< 0.14 | 0.9 | CC[C@H](C)[C@H](C(=O)O)N1C[C@H](CN2CCC(c3cc(Cc4cccc(C#N)c4)nn3CC)CC2)[C@@H](c2cccc(F)c2)C1 | 11
3.7 | 0.4 | CCn1nc(Cc2ccc(Oc3ccccc3)cc2)cc1C1CCN(C[C@H]2CN([C@@H](C(=O)O)C(C)(C)C)C[C@@H]2c2cccc(F)c2)CC1 | 300
< 0.14 | 0.4 | CCn1nc(Cc2ccc(OC3CC3)cc2)cc1C1CCN(C[C@H]2CN([C@@H](C(=O)O)C(C)(C)C)C[C@@H]2c2cccc(F)c2)CC1 | 33
1.2 | 0.6 | CCn1nc(Cc2ccc(OCC(F)(F)F)cc2)cc1C1CCN(C[C@H]2CN([C@@H](C(=O)O)C(C)(C)C)C[C@@H]2c2cccc(F)c2)CC1 | 100
< 0.14 | 1.5 | CCn1nc(Cc2ccc(OC)cc2)cc1C1CCN(C[C@H]2CN([C@@H](C(=O)O)C(C)(C)C)C[C@@H]2c2cccc(F)c2)CC1 | 33
< 0.14 | 0.7 | CCn1nc(Cc2cccc(OC)c2)cc1C1CCN(C[C@H]2CN([C@@H](C(=O)O)C(C)(C)C)C[C@@H]2c2cccc(F)c2)CC1 | 33
